ChEMBL document CHEMBL4024746, “Nonpyrogenic Molecular Adjuvants Based on norAbu-Muramyldipeptide and norAbu-Glucosaminyl Muramyldipeptide: Synthesis, Molecular Mechanisms of Action, and Biological Activities in Vitro and in Vivo” (J Med Chem, 2017)
Calls of active or inactive are those of the source. The calls are words filed in the database; no cut-off is given here.

Legend:
Oryctolagus cuniculus [1] = assay: Toxicity in New Zealand albino rabbit assessed as necrosis at site of application at 100 nmol/kg, sc using liposomal formulation measured up to 2 months post dose; format: organism-based; conditions: in vivo
Oryctolagus cuniculus [2] = assay: Toxicity in Chinchilla rabbit assessed as behavioral changes at 100 nmol/kg, iv using micellar formulation measured up to 2 months post dose; format: organism-based; conditions: in vivo
Oryctolagus cuniculus [3] = assay: Pyrogenic activity in New Zealand albino rabbit assessed as change in maximum body temperature at 100 nmol/kg, sc using liposomal formulation measured at 30 mins time intervals for 9 to 24 hrs (reference value: 0.2 degC); format: toxicity, organism-based; conditions: in vivo
Procedure, shortened: (§1)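 Standard rabbit pyrogenicity test, three animals per group, iv or modified sc application of free (micellar) or liposomal formulations. Maximum temperature rise (+ΔTmax) summed per group; sum below 1.1 °C classed as nonpyrogenic. Temperature followed a further 24 h for delayed pyrogenicity.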

[4] = biological target: NACHT, LRR and PYD domains-containing protein 3 (Homo sapiens, UniProt Q96P20); assay: Agonist activity at NLRP3 in human […] cells assessed as induction of LPS-induced IL-1beta secretion by HEK-Blue reporter cell based assay
Sequence of NACHT, LRR and PYD domains-containing protein 3 (Q96P20 whole entry, the tested form may be a part): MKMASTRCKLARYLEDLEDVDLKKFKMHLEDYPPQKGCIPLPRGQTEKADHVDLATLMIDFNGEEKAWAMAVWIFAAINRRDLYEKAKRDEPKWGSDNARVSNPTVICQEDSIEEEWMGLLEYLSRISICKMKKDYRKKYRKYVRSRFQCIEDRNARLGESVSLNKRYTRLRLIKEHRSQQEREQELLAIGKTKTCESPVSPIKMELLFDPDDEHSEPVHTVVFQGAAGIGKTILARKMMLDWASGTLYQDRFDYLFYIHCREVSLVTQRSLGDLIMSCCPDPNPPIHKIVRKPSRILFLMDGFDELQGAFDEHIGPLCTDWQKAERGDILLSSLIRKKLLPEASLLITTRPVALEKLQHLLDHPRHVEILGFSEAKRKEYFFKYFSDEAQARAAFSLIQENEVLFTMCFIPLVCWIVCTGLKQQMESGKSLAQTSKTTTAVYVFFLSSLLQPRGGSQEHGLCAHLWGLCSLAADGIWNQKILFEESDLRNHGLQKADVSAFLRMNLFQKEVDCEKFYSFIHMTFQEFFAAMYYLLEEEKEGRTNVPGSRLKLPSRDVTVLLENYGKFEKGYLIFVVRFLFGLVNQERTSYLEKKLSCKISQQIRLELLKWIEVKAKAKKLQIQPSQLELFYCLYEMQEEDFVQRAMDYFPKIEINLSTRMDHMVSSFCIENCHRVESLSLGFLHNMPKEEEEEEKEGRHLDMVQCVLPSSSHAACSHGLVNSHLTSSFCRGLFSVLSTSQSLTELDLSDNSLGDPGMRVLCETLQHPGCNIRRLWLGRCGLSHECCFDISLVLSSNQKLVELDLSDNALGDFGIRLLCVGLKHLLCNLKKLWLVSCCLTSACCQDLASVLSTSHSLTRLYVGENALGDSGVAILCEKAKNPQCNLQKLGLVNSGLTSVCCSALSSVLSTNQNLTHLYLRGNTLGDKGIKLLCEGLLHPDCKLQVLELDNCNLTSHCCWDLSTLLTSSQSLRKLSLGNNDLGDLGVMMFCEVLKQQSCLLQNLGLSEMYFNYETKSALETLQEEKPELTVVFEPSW
Procedure, shortened: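 THP1-Null cells stimulated with compounds; mature IL-1β released is detected with HEK-Blue IL-1β cells through SEAP reporter activity in the supernatant, read colorimetrically with QUANTI-Blue. ATP serves as positive standard. Untreated HEK-Blue IL-1β cells serve as negative control; comparison by ANOVA with Dunnett's test.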

Mus musculus = assay: Immuno-stimulatory activity in ICR mouse assessed as induction of GM-progenitor cell proliferation in serum at […], sc using liposomal formulation measured after 6 hrs; format: functional, organism-based
Procedure, shortened: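 Female ICR mice, 3 months old, four per group, given liposomal preparations sc at 100 nmol per dose in 200 μL. Serum collected 6 h later and added to cultured granulocyte–monocyte progenitors. GM-CFU colonies counted, with serum-free cells as baseline. Dunnett's test is used versus the infusion-solution control.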

Oryctolagus cuniculus [5] = assay: Toxicity in Chinchilla rabbit assessed as necrosis at site of application at 100 nmol/kg, iv using micellar formulation measured up to 2 months post dose; format: organism-based; conditions: in vivo
Oryctolagus cuniculus [6] = assay: Toxicity in Chinchilla rabbit assessed as weight loss at 100 nmol/kg, iv using micellar formulation measured up to 2 months post dose; format: organism-based; conditions: in vivo
Oryctolagus cuniculus [7] = assay: Pyrogenic activity in Chinchilla rabbit assessed as change in maximum body temperature at 100 nmol/kg, iv using micellar foemulation measured at 30 mins time intervals; format: toxicity, organism-based; conditions: in vivo, 0.5 h; procedure, shortened: as §1
Oryctolagus cuniculus [8] = assay: Toxicity in Chinchilla rabbit assessed as skin irritation at 100 nmol/kg, iv using micellar formulation measured up to 2 months post dose; format: organism-based; conditions: in vivo
[9] = biological target: T1, Nucleotide-binding oligomerization domain-containing protein 1 (Homo sapiens) (UniProt Q9Y239); assay: Agonist activity at human NOD1 receptor expressed in HEK-Blue reporter cells at 10 uM after 48 hrs by SEAP reporter gene assay; format: cell-based
T1 sequence (whole entry): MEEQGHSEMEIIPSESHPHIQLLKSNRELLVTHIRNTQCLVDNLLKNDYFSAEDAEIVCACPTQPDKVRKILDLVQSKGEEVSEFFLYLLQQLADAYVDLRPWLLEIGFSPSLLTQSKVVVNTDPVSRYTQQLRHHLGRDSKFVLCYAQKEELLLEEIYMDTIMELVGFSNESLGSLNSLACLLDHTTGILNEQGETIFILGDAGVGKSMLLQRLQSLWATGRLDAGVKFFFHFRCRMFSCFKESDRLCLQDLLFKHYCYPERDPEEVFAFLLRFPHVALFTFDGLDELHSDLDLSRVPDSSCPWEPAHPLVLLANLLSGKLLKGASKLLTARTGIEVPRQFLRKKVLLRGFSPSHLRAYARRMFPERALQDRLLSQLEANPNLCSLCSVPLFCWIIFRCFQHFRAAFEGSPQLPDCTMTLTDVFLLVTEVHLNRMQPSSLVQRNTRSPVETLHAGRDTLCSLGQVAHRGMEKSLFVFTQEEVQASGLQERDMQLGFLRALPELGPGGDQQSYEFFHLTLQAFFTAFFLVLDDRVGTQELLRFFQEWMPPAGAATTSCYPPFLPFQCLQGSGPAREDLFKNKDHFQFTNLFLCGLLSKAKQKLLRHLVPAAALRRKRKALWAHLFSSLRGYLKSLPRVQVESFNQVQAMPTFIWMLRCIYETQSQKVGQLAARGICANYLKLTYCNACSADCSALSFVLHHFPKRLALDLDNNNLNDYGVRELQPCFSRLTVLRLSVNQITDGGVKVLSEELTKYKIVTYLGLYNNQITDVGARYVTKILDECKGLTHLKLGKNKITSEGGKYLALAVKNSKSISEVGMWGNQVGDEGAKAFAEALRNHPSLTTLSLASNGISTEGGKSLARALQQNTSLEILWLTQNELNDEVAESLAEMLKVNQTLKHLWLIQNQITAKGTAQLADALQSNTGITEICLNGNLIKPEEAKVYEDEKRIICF
Procedure, shortened: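 HEK293 cells cotransfected with human NOD1 and an NF-κB/AP-1-inducible SEAP reporter, exposed to compounds at 10 μM for 48 h. SEAP is read at 650 nm with QUANTI-Blue. Diaminopimelic acid derivatives serve as NOD1 positive controls. Dunnett's test is used versus untreated cells.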

[10] = biological target: Nucleotide-binding oligomerization domain-containing protein 2 (Homo sapiens) (UniProt Q9HC29); assay: Agonist activity at human NOD2 receptor expressed in mouse Raw-Blue reporter cells at 10 uM after 48 hrs in presence of gefitinib by SEAP reporter gene assay; format: cell-based
Sequence of Nucleotide-binding oligomerization domain-containing protein 2 (Homo sapiens) (Q9HC29 whole entry, the tested form may be a part): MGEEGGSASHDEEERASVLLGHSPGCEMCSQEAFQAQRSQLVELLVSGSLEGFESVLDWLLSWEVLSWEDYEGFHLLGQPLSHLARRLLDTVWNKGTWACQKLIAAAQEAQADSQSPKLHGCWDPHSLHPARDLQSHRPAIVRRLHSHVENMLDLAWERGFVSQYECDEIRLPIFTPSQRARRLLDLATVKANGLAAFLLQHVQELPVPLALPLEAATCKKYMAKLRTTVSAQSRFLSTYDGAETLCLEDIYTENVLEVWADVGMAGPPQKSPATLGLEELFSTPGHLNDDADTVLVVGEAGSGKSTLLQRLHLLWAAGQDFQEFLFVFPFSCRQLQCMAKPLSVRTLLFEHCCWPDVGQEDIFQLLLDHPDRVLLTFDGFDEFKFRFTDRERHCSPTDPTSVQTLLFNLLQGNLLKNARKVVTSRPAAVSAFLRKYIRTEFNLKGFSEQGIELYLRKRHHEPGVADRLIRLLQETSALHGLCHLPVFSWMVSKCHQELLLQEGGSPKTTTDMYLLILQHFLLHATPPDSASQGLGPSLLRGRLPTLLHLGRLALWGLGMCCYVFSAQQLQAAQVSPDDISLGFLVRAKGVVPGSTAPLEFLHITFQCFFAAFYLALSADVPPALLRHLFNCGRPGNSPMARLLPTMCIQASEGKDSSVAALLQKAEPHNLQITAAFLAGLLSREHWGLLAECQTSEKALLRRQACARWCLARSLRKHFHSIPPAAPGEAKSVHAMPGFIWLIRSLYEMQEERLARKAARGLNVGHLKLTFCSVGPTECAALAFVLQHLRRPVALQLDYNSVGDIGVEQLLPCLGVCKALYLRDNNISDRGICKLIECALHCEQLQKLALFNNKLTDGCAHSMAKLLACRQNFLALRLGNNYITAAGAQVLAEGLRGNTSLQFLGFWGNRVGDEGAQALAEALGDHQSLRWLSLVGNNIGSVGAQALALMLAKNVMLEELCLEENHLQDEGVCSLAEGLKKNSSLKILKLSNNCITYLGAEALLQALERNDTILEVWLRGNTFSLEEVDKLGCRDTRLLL

[11] = biological target: Nucleotide-binding oligomerization domain-containing protein 2 (Homo sapiens) (UniProt Q9HC29); assay: Agonist activity at human NOD2 receptor expressed in mouse Raw-Blue reporter cells at 10 uM after 24 hrs in presence of GSK717 by SEAP reporter gene assay
[12] = biological target: Nucleotide-binding oligomerization domain-containing protein 2 (Homo sapiens) (UniProt Q9HC29); assay: Agonist activity at human NOD2 receptor expressed in mouse Raw-Blue reporter cells at 10 uM after 48 hrs by SEAP reporter gene assay; format: cell-based
Procedure, shortened: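 RAW 264.7-derived RAW-Blue cells carrying an NF-κB/AP-1-inducible SEAP reporter, exposed to compounds at 10 μM for 48 h. Colorimetric SEAP read-out at 650 nm. MDP serves as positive control. ANOVA with Dunnett's test versus untreated cells and versus MDP.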

Oryctolagus cuniculus [13] = assay: Toxicity in New Zealand albino rabbit assessed as skin irritation at 100 nmol/kg, sc using liposomal formulation measured up to 2 months post dose; format: organism-based; conditions: in vivo
Oryctolagus cuniculus [14] = assay: Toxicity in New Zealand albino rabbit assessed as weight loss at 100 nmol/kg, sc using liposomal formulation measured up to 2 months post dose; format: organism-based; conditions: in vivo
Oryctolagus cuniculus [15] = assay: Toxicity in New Zealand albino rabbit assessed as behavioral changes at 100 nmol/kg, sc using liposomal formulation measured up to 2 months post dose; format: organism-based; conditions: in vivo

CCCCCCCCCCCCCCC(CCCCCCCCCCCCCC)C(=O)NCCCC[C@H](NC(=O)CC[C@@H](NC(=O)[C@H](CC)NC(=O)CO[C@H]1[C@H](O[C@@H]2O[C@H](CO)[C@@H](O)[C@H](O)[C@H]2NC(C)=O)[C@@H](CO)OC(O)[C@@H]1NC(C)=O)C(N)=O)C(=O)O (some centres not stated)
Activity (Oryctolagus cuniculus [1]): Non-Toxic
Activity (Oryctolagus cuniculus [2]): Non-Toxic
deltaT (Oryctolagus cuniculus [3]): 0.5 °C
Activity [4]: Active
Activity (Mus musculus): Active
Activity (Oryctolagus cuniculus [5]): Non-Toxic
Activity (Oryctolagus cuniculus [6]): Non-Toxic
deltaT (Oryctolagus cuniculus [7]): 0.4 °C
Activity (Oryctolagus cuniculus [8]): Non-Toxic
Activity [9]: inactive
Activity [10]: inactive
Activity [11]: inactive
Activity [12]: Active
Activity (Oryctolagus cuniculus [13]): Non-Toxic
Activity (Oryctolagus cuniculus [14]): Non-Toxic
Activity (Oryctolagus cuniculus [15]): Non-Toxic

Nc1ncnc2c1ncn2[C@@H]1O[C@H](COP(=O)(O)OP(=O)(O)OP(=O)(O)O)[C@@H](O)[C@H]1O [ADENOSINE TRIPHOSPHATE]
Activity [4]: Active

CCCCCCCCCCCCCCC(CCCCCCCCCCCCCC)C(=O)OC[C@H]1OC(O)[C@H](NC(C)=O)[C@@H](OCC(=O)N[C@@H](CC)C(=O)N[C@H](CCC(=O)O)C(N)=O)[C@@H]1O (some centres not stated)
Activity (Oryctolagus cuniculus [1]): Non-Toxic
Activity (Oryctolagus cuniculus [2]): Non-Toxic
deltaT (Oryctolagus cuniculus [3]): 0.5 °C
Activity [4]: Active
Activity (Mus musculus): Active
Activity (Oryctolagus cuniculus [5]): Non-Toxic
Activity (Oryctolagus cuniculus [6]): Non-Toxic
deltaT (Oryctolagus cuniculus [7]): 0.6 °C
Activity (Oryctolagus cuniculus [8]): Non-Toxic
Activity [9]: inactive
Activity [10]: inactive
Activity [11]: inactive
Activity [12]: Active
Activity (Oryctolagus cuniculus [13]): Non-Toxic
Activity (Oryctolagus cuniculus [14]): Non-Toxic
Activity (Oryctolagus cuniculus [15]): Non-Toxic

C[C@H](NC(=O)[C@@H](C)O[C@H]1[C@H](O)[C@@H](CO)OC(O)[C@@H]1NC(=O)CO)C(=O)N[C@H](CCC(=O)O)C(N)=O (some centres not stated)
Activity [12]: Active

C[C@H](N)C(=O)N[C@H](CCC(=O)NC12CC3CC(CC(C3)C1)C2)C(N)=O
Activity [12]: inactive

CCCCCCCCCCCCCCCCCC(=O)OC[C@H]1OC(O)[C@H](NC(C)=O)[C@@H](O[C@H](C)C(=O)N[C@@H](C)C(=O)N[C@H](CCC(=O)O)C(N)=O)[C@@H]1O (some centres not stated)
Activity [10]: inactive
Activity [11]: inactive
Activity [12]: Active

CCCCCCCCCCCCCCCCCC(=O)NCCCC[C@H](NC(=O)CC[C@@H](NC(=O)[C@H](CC)NC(=O)CO[C@H]1[C@H](O[C@@H]2O[C@H](CO)[C@@H](O)[C@H](O)[C@H]2NC(C)=O)[C@@H](CO)OC(O)[C@@H]1NC(C)=O)C(N)=O)C(=O)O (some centres not stated)
Activity (Oryctolagus cuniculus [1]): Non-Toxic
Activity (Oryctolagus cuniculus [2]): Non-Toxic
deltaT (Oryctolagus cuniculus [3]): 0.4 °C
Activity [4]: Active
Activity (Mus musculus): Active
Activity (Oryctolagus cuniculus [5]): Non-Toxic
Activity (Oryctolagus cuniculus [6]): Non-Toxic
deltaT (Oryctolagus cuniculus [7]): 0.5 °C
Activity (Oryctolagus cuniculus [8]): Non-Toxic
Activity [9]: inactive
Activity [10]: inactive
Activity [11]: inactive
Activity [12]: Active
Activity (Oryctolagus cuniculus [13]): Non-Toxic
Activity (Oryctolagus cuniculus [14]): Non-Toxic
Activity (Oryctolagus cuniculus [15]): Non-Toxic

CCCCCCCCCCCCCCCCCC(=O)OC[C@H]1OC(O)[C@H](NC(C)=O)[C@@H](OCC(=O)N[C@@H](CC)C(=O)N[C@H](CCC(=O)O)C(N)=O)[C@@H]1O (some centres not stated)
Activity (Oryctolagus cuniculus [1]): Non-Toxic
Activity (Oryctolagus cuniculus [2]): Non-Toxic
deltaT (Oryctolagus cuniculus [3]): 0.6 °C
Activity [4]: Active
Activity (Mus musculus): Active
Activity (Oryctolagus cuniculus [5]): Non-Toxic
Activity (Oryctolagus cuniculus [6]): Non-Toxic
deltaT (Oryctolagus cuniculus [7]): 0.6 °C
Activity (Oryctolagus cuniculus [8]): Non-Toxic
Activity [9]: inactive
Activity [10]: inactive
Activity [11]: inactive
Activity [12]: Active
Activity (Oryctolagus cuniculus [13]): Non-Toxic
Activity (Oryctolagus cuniculus [14]): Non-Toxic
Activity (Oryctolagus cuniculus [15]): Non-Toxic

CCCCCCCCCCCCCCCCCC(=O)NCCCC[C@H](NC(=O)CC[C@@H](NC(=O)[C@H](CC)NC(=O)CO[C@H]1[C@H](O)[C@@H](CO)OC(O)[C@@H]1NC(C)=O)C(N)=O)C(=O)O (some centres not stated)
Activity (Oryctolagus cuniculus [1]): Non-Toxic
Activity (Oryctolagus cuniculus [2]): Non-Toxic
deltaT (Oryctolagus cuniculus [3]): 0.5 °C
Activity [4]: Active
Activity (Mus musculus): Active
Activity (Oryctolagus cuniculus [5]): Non-Toxic
Activity (Oryctolagus cuniculus [6]): Non-Toxic
deltaT (Oryctolagus cuniculus [7]): 0.4 °C
Activity (Oryctolagus cuniculus [8]): Non-Toxic
Activity [9]: inactive
Activity [10]: inactive
Activity [11]: inactive
Activity [12]: Active
Activity (Oryctolagus cuniculus [13]): Non-Toxic
Activity (Oryctolagus cuniculus [14]): Non-Toxic
Activity (Oryctolagus cuniculus [15]): Non-Toxic

CCCCCCCCCCCCCCCCCC(=O)N[C@H]1[C@H](O[C@H]2[C@H](OCC(=O)N[C@@H](CC)C(=O)N[C@H](CCC(=O)O)C(N)=O)[C@@H](NC(C)=O)C(O)O[C@@H]2CO)O[C@H](CO)[C@@H](O)[C@@H]1O (some centres not stated)
Activity (Oryctolagus cuniculus [1]): Non-Toxic
Activity (Oryctolagus cuniculus [2]): Non-Toxic
deltaT (Oryctolagus cuniculus [3]): 0.4 °C
Activity [4]: Active
Activity (Mus musculus): Active
Activity (Oryctolagus cuniculus [5]): Non-Toxic
Activity (Oryctolagus cuniculus [6]): Non-Toxic
deltaT (Oryctolagus cuniculus [7]): 0.5 °C
Activity (Oryctolagus cuniculus [8]): Non-Toxic
Activity [9]: inactive
Activity [10]: inactive
Activity [11]: inactive
Activity [12]: Active
Activity (Oryctolagus cuniculus [13]): Non-Toxic
Activity (Oryctolagus cuniculus [14]): Non-Toxic
Activity (Oryctolagus cuniculus [15]): Non-Toxic
